According to ChEMBL document CHEMBL3808338, “Combined inhibition of the EGFR/AKT pathways by a novel conjugate of quinazoline with isothiocyanate” (Eur J Med Chem, 2016):
Calls of active or inactive are those of the source. The calls are words filed in the database; no cut-off is given here.

Tests used:
HaCaT = assay: Antiproliferative activity against human HaCaT cells assessed as cell growth inhibition after 72 hrs by MTT assay; assay type: functional, cell-based
Outline: (§1)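 A431 or HaCaT cells seeded at 1x10⁴ cells/well, incubated 24 h, then exposed to 0.03-30 µM for 72 h at 37°C, 5% CO₂. MTT (5 mg/ml in PBS) for 4 h after a PBS wash, formazan dissolved in isopropanol, read at 405 nm. Viability expressed as % of untreated cells; IC₅₀ taken from at least three independent dose-response curves.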

[1] = target: T1, Epidermal growth factor receptor (Homo sapiens, UniProt P00533); assay: Inhibition of EGFR-TK in human A431 cell lysate assessed as reduction in EGF stimulated kinase activity at 20 uM after 60 mins using biotinylated peptide substrate by ELISA; assay type: cell-free; conditions: A-431
Outline: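 A431 cells seeded at 4x10⁶ per 100-mm dish and stimulated with EGF (100 nM) for 60 min with or without compound. Tyrosine kinase activity in lysates measured by direct colorimetric ELISA using a biotinylated peptide substrate and an anti-phosphotyrosine-HRP antibody.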

A-431 [2] = assay: Antiproliferative activity against human A431 cells assessed as cell growth inhibition after 72 hrs by MTT assay; assay type: functional, cell-based; conditions: A-431, 72 h; outline: as §1
[3] = target: T1, Epidermal growth factor receptor; assay: Inhibition of EGFR-TK in human A431 cell lysate assessed as reduction in EGF stimulated kinase activity after 60 mins using biotinylated peptide substrate by ELISA; assay type: cell-based, A-431
[4] = Antiproliferative activity against human HGF assessed as cell growth inhibition at 30 uM after 72 hrs by MTT assay; conditions: HGF cells, read-out: GI
Outline: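 Gingival fibroblasts were grown from healthy-donor biopsies of permanent molars in DMEM/F12 with 10% FCS, then seeded at 1x10⁴ cells/well. After 24 h, cells were treated for 72 h at 37°C, 5% CO₂. Read-out was MTT with isopropanol solubilization at 405 nm, expressed as % of untreated cells.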

[5] = Chemical stability of the compound in phosphate buffer assessed as degradation at 2 uM at pH 7.2 after 0.5 to 24 hrs by HPLC analysis; assay type: physicochemical; conditions: pH 7.2, 2 µM
Outline: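 Test solutions (2 µM) made from a 1 mg/mL DMSO stock diluted into pH 7.2 phosphate buffer and held at 37°C. Aliquots analysed by HPLC with diode-array detection on a phenyl-hexyl column at 0, 0.5, 2, 4 and 24 h.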

A-431 [6] = assay: Induction of apoptosis in human A431 cells assessed as DNA fragmentation at 2 uM after 24 hrs by ELISA analysis; assay type: functional
Outline: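 A431 cells seeded at 5x10³ cells/well, then exposed to compound for 24 h at 37°C, 5% CO₂. Nucleosomal DNA fragmentation in lysate supernatants quantified by sandwich ELISA with anti-histone-biotin and anti-DNA-peroxidase antibodies and ABTS substrate (20 min), read at 405 nm. Expressed as fold increase, treated over untreated absorbance.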

[7] = target: T1, Epidermal growth factor receptor; conditions: A-431, 2 uM
[8] = target: T1, Epidermal growth factor receptor; conditions: A-431, 10 uM
A-431 [9] = assay: Effect on total Akt levels in human A431 cells after 2 hrs by ELISA analysis; assay type: cell-based; conditions: a-431, 2 h

T1 sequence (P00533 whole entry): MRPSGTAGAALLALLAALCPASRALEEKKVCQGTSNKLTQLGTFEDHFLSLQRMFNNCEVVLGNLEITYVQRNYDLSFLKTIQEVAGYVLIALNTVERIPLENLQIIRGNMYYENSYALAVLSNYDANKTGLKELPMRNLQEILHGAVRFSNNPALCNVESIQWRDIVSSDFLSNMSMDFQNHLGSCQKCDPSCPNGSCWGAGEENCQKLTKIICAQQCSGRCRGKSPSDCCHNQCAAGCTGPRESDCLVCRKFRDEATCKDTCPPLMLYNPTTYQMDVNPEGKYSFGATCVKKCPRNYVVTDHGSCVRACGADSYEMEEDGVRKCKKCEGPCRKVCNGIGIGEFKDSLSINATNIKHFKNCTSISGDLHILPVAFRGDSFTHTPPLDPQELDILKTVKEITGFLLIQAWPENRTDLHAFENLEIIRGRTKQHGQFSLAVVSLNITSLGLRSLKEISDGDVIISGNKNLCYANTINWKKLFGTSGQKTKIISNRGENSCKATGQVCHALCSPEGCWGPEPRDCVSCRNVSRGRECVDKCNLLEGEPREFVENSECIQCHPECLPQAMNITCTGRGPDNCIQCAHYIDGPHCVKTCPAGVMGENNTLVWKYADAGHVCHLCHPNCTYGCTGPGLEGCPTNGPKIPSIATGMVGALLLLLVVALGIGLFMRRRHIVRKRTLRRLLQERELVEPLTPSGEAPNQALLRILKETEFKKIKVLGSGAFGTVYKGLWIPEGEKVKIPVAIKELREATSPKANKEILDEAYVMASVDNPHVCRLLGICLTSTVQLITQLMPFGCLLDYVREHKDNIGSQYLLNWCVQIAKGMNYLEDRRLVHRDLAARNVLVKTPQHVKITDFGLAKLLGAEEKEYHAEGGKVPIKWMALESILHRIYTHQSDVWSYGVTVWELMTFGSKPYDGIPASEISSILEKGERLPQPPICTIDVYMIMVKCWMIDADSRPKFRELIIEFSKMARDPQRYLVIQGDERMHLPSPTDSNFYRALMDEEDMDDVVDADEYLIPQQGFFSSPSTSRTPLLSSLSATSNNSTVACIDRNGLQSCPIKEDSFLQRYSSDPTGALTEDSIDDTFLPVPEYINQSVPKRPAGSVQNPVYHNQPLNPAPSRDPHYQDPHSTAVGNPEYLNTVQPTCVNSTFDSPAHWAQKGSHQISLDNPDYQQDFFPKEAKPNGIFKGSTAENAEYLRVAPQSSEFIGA

| inhibition [1] | IC50 (A-431 [2]) | SMILES | IC50 (HaCaT) | inhibition at 72 h, 30 µM [4] | Activity (A-431 [6]) | other results |
| --- | --- | --- | --- | --- | --- | --- |
| < 50% | 17.1 µM | O=C(CCN=C=S)Nc1ccc2ncnc(Nc3cccc(Br)c3)c2c1 | 18.9 µM | – | – | – |
| < 50% | 16.1 µM | O=C(CCCCCCN=C=S)Nc1ccc2ncnc(Nc3cccc(Br)c3)c2c1 | 17.3 µM | – | – | – |
| < 50% | 14.4 µM | O=C(CCCCCN=C=S)Nc1ccc2ncnc(Nc3cccc(Br)c3)c2c1 | 16.5 µM | < 50% | – | Stability [5]: Stable |
| < 50% | 17.1 µM | O=C(CCCN=C=S)Nc1ccc2ncnc(Nc3cccc(Br)c3)c2c1 | 16.3 µM | < 50% | – | – |
| < 50% | 16.3 µM | O=C(CCCCN=C=S)Nc1ccc2ncnc(Nc3cccc(Br)c3)c2c1 | 18.2 µM | – | – | – |
| – | 2.04 µM | S=C=Nc1ccc2ncnc(Nc3cccc(Br)c3)c2c1 | 2.62 µM | < 50% | 40% | inhibition [7]: Active; IC50 [3]: 0.88 µM; inhibition [8]: 89%; Activity (A-431 [9]): Non-toxic; Stability [5]: Stable |

Continued, compound first:

| SMILES | inhibition [1] | IC50 (A-431 [2]) | IC50 (HaCaT) | inhibition at 72 h, 30 µM [4] | Activity (A-431 [6]) | other results |
| --- | --- | --- | --- | --- | --- | --- |
| C[S+]([O-])CCCCN=C=S (centres undefined) [SULFORAPHANE] | – | 15.8 µM | – | – | – | IC50 [3]: 9 µM |
| Nc1ccc2ncnc(Nc3cccc(Br)c3)c2c1 | – | 11.1 µM | 14.3 µM | < 50% | – | – |
| CC[C@@]1(O)C(=O)OCc2c1cc1n(c2=O)Cc2cc3ccccc3nc2-1 [CAMPTOTHECIN] | – | – | – | – | 65% | – |
| C=CC(=O)Nc1ccc2ncnc(Nc3cccc(Br)c3)c2c1 | – | – | – | – | 48% | – |
